Experimental data as given in ChEMBL document CHEMBL1138195, “Highly chiral muscarinic ligands: the discovery of (2S,2'R,3'S,5'R)-1-methyl-2-(2-methyl-1,3-oxathiolan-5-yl)pyrrolidine 3-sulfoxide methyl iodide, a potent, functionally selective, M2 partial agonist” (J Med Chem, 2006).

Key:
[1] = molecular target: T1, Muscarinic acetylcholine receptor M5 (Homo sapiens, UniProt P08912); experiment: Binding affinity to cloned human muscarinic M5 receptor expressed in CHO cells; assay type: cell-based
T1 sequence (P08912 whole entry): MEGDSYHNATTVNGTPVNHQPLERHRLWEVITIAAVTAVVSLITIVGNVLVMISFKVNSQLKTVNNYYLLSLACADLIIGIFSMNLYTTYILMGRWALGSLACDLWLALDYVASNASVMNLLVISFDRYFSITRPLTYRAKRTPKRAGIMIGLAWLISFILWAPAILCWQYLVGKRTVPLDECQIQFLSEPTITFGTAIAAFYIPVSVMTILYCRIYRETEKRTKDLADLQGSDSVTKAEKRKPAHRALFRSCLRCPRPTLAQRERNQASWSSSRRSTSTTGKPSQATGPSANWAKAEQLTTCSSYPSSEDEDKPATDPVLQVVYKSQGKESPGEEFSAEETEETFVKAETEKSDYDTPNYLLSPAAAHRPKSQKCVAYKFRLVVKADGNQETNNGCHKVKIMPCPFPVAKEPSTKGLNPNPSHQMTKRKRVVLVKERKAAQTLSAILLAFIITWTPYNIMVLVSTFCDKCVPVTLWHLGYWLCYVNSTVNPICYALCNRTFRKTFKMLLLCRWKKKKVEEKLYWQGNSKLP
In short: (§1)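 Membranes from CHO cells stably expressing human hm2, hm4 or hm5 receptors, at 70, 50 and 25 µg/mL protein respectively. 0.2 nM [3H]NMS displaced by unlabelled ligand for 120 min at room temperature, in 25 mM sodium phosphate with 5 mM MgCl2, pH 7.4. Rapid filtration, then scintillation counting. Mean of at least three experiments.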

[2] = molecular target: T2, Muscarinic acetylcholine receptor M4 (Homo sapiens, UniProt P08173); experiment: Binding affinity to cloned human muscarinic M4 receptor expressed in CHO cells; assay type: cell-based; in short: as §1
T2 sequence (P08173 whole entry): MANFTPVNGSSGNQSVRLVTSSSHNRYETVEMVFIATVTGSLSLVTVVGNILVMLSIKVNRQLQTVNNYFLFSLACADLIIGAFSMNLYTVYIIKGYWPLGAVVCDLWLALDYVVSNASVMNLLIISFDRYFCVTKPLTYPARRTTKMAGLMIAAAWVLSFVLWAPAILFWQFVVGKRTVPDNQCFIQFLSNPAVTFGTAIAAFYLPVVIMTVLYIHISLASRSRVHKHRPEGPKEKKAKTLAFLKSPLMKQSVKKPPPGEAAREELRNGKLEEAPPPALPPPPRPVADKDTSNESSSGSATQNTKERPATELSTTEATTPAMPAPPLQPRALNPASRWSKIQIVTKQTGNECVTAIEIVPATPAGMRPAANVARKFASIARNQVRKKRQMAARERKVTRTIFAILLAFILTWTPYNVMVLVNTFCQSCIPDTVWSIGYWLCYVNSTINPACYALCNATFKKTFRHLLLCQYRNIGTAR

[3] = molecular target: T3, Muscarinic acetylcholine receptor M1 (Homo sapiens, UniProt P11229); experiment: Binding affinity to cloned human muscarinic M1 receptor expressed in CHO cells; assay type: cell-based
T3 sequence (P11229 whole entry): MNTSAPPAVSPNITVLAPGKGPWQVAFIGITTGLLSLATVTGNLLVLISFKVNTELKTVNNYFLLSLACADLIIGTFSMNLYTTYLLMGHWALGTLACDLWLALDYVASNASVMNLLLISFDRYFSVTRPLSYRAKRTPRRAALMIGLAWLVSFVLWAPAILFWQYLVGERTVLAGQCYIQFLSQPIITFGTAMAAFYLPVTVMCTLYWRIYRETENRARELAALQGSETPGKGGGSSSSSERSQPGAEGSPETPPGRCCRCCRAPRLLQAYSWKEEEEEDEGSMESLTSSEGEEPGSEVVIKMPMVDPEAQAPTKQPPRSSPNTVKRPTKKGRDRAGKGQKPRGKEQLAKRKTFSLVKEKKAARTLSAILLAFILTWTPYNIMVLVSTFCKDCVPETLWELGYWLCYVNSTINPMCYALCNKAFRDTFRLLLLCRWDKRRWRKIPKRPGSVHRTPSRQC

[4] = molecular target: T4, Muscarinic acetylcholine receptor M2 (Homo sapiens, UniProt P08172); experiment: Binding affinity to cloned human muscarinic M2 receptor expressed in CHO cells; assay type: cell-based; in short: as §1
T4 sequence (P08172 whole entry): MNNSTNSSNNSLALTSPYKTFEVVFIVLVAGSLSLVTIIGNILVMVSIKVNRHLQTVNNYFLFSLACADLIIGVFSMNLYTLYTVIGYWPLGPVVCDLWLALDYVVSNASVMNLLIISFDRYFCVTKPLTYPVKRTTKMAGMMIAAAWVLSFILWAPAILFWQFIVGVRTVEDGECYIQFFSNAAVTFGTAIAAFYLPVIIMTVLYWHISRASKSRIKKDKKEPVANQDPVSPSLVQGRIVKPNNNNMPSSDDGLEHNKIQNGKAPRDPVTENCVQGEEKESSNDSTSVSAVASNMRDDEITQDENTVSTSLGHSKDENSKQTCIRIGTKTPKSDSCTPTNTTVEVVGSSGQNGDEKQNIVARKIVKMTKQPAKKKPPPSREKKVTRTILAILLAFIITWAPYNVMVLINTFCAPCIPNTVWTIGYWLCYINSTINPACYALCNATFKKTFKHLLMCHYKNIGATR

[5] = molecular target: Muscarinic acetylcholine receptor M3 (Homo sapiens, UniProt P20309); experiment: Binding affinity to cloned human muscarinic M3 receptor expressed in CHO cells; assay type: cell-based
[6] = molecular target: Muscarinic acetylcholine receptor M3 (Cavia porcellus) (UniProt Q8VH26); experiment: Agonist potency at muscarinic M3 receptor in guinea pig ileum; assay type: functional, tissue-based
In short: (§2)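 Isolated guinea pig tissue contractions, measured against arecaidine propargyl ester control curves. Agonists: cumulative dose-response curve after a 30 min wash, responses as % of the control maximum. Antagonists: 60 min incubation, then a new agonist curve. Parallel time-control tissues were run. Values expressed as pD2 (-log ED50) with intrinsic activity, or as pKb (-log Kb).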

[7] = molecular target: T5, Muscarinic acetylcholine receptor M2 (Homo sapiens) (UniProt P08172); experiment: Antagonist affinity at muscarinic M2 receptor in guinea pig atrium; assay type: functional, tissue-based; details: Cavia porcellus; Cardiac atrium; target entry is the homologue from another species
T5 sequence (whole entry): T4 sequence (P08172 whole entry)
In short: (§3)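 Guinea pig left atria in PSS at 30 °C, paced by square-wave pulses (1 ms, 1 Hz, 5-10 V). Inotropic force recorded isometrically after 2 h equilibration, with cumulative dose-response curves to arecaidine propargyl ester as reference. Antagonists incubated 60 min after a 30 min wash, then the curve was repeated. Values given as pD2 with intrinsic activity, or as pKb.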

[8] = molecular target: T6, Muscarinic acetylcholine receptor M4 (Homo sapiens) (UniProt P08173); experiment: Antagonist affinity at muscarinic M4 receptor in guinea pig lung strips; assay type: functional; details: Cavia porcellus, target entry is the homologue from another species; in short: as §2
T6 sequence (whole entry): T2 sequence (P08173 whole entry)

[9] = molecular target: Muscarinic acetylcholine receptor M3 (Cavia porcellus) (UniProt Q8VH26); experiment: Antagonist affinity at muscarinic M3 receptor in guinea pig ileum; assay type: functional, tissue-based; in short: as §2
[10] = molecular target: T7, Muscarinic acetylcholine receptor M1 (Homo sapiens) (UniProt P11229); experiment: Antagonist affinity at muscarinic M1 receptor in rabbit vas deferens; assay type: functional, tissue-based; details: Oryctolagus cuniculus, target entry is the homologue from another species
T7 sequence (whole entry): T3 sequence (P11229 whole entry)
In short: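 Field-stimulated (0.1 ms, 2 Hz, 10-15 V), contractions recorded isometrically after 1 h equilibration. Cumulative dose-response curves against p-Cl-McN-A-343 reference. Antagonists incubated 60 min before the repeat curve. Reported as pD2 (-log ED50) with intrinsic activity, or as pKb.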

[11] = molecular target: T5, Muscarinic acetylcholine receptor M2 (Homo sapiens); experiment: Agonist potency at muscarinic M2 receptor in guinea pig atrium; assay type: functional, tissue-based; details: Cavia porcellus; Cardiac atrium; target entry is the homologue from another species; in short: as §3
[12] = molecular target: T5, Muscarinic acetylcholine receptor M2 (Homo sapiens); experiment: Efficacy of agonist at muscarinic M2 receptor in guinea pig atrium as ratio of Ka/ED50; assay type: functional, tissue-based; details: Cavia porcellus; Cardiac atrium; target entry is the homologue from another species
In short: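 Functional affinity constants (Ka) obtained in the atrium and ileum preparations. Full agonists: Furchgott-Bursztyn method. Partial agonists: Waud method, comparing their concentration-response curves with arecaidine propargyl ester, with equieffective concentrations read graphically. Ka was then related to ED50.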

Chain of Muscarinic acetylcholine receptor M3 (P20309 whole entry): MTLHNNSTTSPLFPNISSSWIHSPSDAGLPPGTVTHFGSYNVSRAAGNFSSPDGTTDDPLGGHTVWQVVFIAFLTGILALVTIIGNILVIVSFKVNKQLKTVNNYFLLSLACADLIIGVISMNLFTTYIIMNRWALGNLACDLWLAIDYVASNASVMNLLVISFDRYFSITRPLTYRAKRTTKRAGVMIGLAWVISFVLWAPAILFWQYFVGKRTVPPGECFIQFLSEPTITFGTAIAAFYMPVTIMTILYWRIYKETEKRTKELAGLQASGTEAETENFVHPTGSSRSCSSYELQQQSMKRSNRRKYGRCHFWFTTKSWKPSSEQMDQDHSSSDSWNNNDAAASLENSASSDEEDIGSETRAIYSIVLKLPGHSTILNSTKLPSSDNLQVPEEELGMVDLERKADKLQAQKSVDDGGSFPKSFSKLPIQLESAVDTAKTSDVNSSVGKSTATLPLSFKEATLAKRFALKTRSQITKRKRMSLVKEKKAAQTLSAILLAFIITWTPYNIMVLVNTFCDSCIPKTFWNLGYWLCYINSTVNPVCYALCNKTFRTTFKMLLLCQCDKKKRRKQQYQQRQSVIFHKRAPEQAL
Chain of Muscarinic acetylcholine receptor M3 (Cavia porcellus) (Q8VH26 1-587): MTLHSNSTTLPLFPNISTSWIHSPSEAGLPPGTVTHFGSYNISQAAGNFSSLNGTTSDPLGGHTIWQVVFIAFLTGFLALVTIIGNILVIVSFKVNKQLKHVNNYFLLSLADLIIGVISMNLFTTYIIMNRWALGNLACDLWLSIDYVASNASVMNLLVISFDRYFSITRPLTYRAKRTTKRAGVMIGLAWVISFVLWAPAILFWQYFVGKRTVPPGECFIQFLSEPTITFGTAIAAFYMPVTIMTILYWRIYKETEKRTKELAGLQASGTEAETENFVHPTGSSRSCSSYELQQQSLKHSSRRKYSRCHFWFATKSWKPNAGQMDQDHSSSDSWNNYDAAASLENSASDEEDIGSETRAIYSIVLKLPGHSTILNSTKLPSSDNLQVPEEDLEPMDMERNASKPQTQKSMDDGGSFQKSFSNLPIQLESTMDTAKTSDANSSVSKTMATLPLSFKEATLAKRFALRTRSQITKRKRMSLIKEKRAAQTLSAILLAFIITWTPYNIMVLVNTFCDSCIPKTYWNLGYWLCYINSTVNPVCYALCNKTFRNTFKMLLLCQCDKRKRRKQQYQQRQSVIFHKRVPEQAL

Structure (SMILES)	Ki [1] [µM]	Ki [2] [µM]	Ki [3] [µM]	Ki [4] [µM]	Ki [5] [µM]	Activity [6]	pKb [7]	pKb [8]	pKb [9]	pKb [10]	Activity [11]	Log Ki ([2]; cho)	Log Ki ([3]; cho)	Log Ki ([5]; cho)	Ratio [12]	-logKa [11]	pD2 [11]
C[C@@H]1O[C@H]([C@H]2CCC[N+]2(C)C)C[S@+]1[O-]	> 100	> 100	> 100	> 100	> 100	–	–	–	–	–	–	–	–	–	–	–	–
C[C@@H]1O[C@H]([C@H]2CCCN2C)C[S@+]1[O-]	> 100	> 100	> 100	> 100	> 100	–	–	–	–	–	–	–	–	–	–	–	–
C[C@@H]1O[C@H]([C@@H]2CCCN2C)C[S@+]1[O-]	> 100	> 100	> 100	89.1	> 100	0	< 5	< 5	< 5	< 5	0	–	–	–	–	–	–
C[C@H]1O[C@@H]([C@@H]2CCC[N+]2(C)C)C[S@@+]1[O-] (stereo in doubt; (-)-6)	> 100	> 100	> 100	28.8	> 100	–	–	–	–	–	–	–	–	–	–	–	–
C[C@H]1O[C@@H]([C@@H]2CCC[N+]2(C)C)C[S@@+]1[O-].[I-] (stereo in doubt; (-)-8)	> 100	–	–	> 100	–	–	–	–	–	–	–	< -4	< -4	< -4	–	–	–
C[C@H]1O[C@@H]([C@H]2CCCN2C)C[S@@+]1[O-]	> 100	> 100	> 100	> 100	> 100	–	–	–	–	–	–	–	–	–	–	–	–
C[C@H]1O[C@@H]([C@@H]2CCC[N+]2(C)C)C[S@@+]1[O-] (stereo in doubt; (-)-8)	–	–	–	–	–	0	< 5	< 5	< 5	< 5	0	–	–	–	–	–	–
C[C@@H]1O[C@H]([C@@H]2CCC[N+]2(C)C)C[S@+]1[O-]	> 100	> 100	> 100	51.3	> 100	0	–	< 5	< 5	< 5	0.41	–	–	–	84	6.13	7.65
C[C@@H]1O[C@H]([C@@H]2CCCN2C)C[S@@+]1[O-]	> 100	> 100	> 100	> 100	> 100	0	< 5	< 5	< 5	< 5	0	–	–	–	–	–	–
